# Test results as given in PubChem BioAssay AID1242 (PCMD, 2008).
# In all, about 120,000 compounds went through this assay and about 20 (0.02%) were called active. The sample holds actives, similar compounds and a random draw of the others, so the mix is not that of the screen.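 The calls were made as follows: active = inhibition above 30.3% in the primary screen of four-compound pools, then above 30% when the compound was retested; inconclusive = passed the primary limit but could not be retested; inactive = the rest.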
# Test: clotrimazole potentiators killing C. albicans biofilm, primary screen, 4-compound mixtures (AID 1242);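 also: compounds exposed to preformed 24 h biofilms for 48 h; 0% = untreated biofilm control and 100% = clotrimazole plus chlorhexidine kill blank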
# Conditions: C. albicans biofilm persisters + clotrimazole, fluorescence viability, primary screen in compound mixtures, stronger effect = higher value
# Outline: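 Test system: C. albicans CAF4-2 wild-type biofilms; buffer or medium: RPMI/MOPS medium, pH 7.0; schedule: 24 h biofilm formation, then 48 h compound exposure, 37 °C; detection: Alamar Blue fluorescence; measure: percent inhibition of biofilm viability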
# [1] = measured here: individual compound retest, at 61 µM
compound,measurement,setting,value
COc1ccc(C)cc1NC(=O)NCc1ccccn1,inhibition,at 7.6 µM unless noted,16.2% (inactive)
CC(/C=C/c1ccco1)=N/NC(=O)C1COc2ccccc2O1 (stereo not given),inhibition,at 7.6 µM unless noted,16.1% (inactive)
COc1ccc(-n2c(C)nn(CC3CC3)c2=O)cc1,inhibition,at 7.6 µM unless noted,-10.4% (inactive)
Cc1ccnc2nc(C(=O)OCC(=O)N(CC(C)C)CC(C)C)nn12,inhibition,at 7.6 µM unless noted,6.65% (inactive)
CNC(=S)N1CCC(NC(=O)C(Cc2ccc(F)cc2)NC(C)=O)CC1 (stereo not given),inhibition,at 7.6 µM unless noted,5.74% (inactive)
COc1ccc(CC(=O)NCc2nnc(SCC(=O)Nc3nccs3)n2C)cc1,inhibition,at 7.6 µM unless noted,7.45% (inactive)
CCOC(=O)CN/C=C(\C#N)c1ccc(F)cc1,inhibition,at 7.6 µM unless noted,12.8% (inactive)
O=C(Nc1ccc(Cl)cc1)/C(=C1\CCCN1)[N+](=O)[O-],inhibition,at 7.6 µM unless noted,18.1% (inactive)
O=C(CSc1nnc(SCc2ccc(F)cc2)s1)Nc1ccc(C(=O)O)cc1,inhibition,at 7.6 µM unless noted,12.3% (inactive)
COC(=O)c1nn(-c2cccc(Cl)c2)ccc1=O,inhibition,at 7.6 µM unless noted,12.6% (inactive)
CCOC(=O)CCNC(=O)N1CCCC(C(=O)c2ccccc2SC)C1 (stereo not given),inhibition,at 7.6 µM unless noted,27% (inactive)
CN1C=CC=C/C1=C1\SC(=S)N(Cc2ccccc2)C1=O,inhibition,at 7.6 µM unless noted,20.5% (inactive)
COCCN1C2=C(COC(C)(C)C2)C(=S)NC1c1ccccc1 (stereo not given),inhibition,at 7.6 µM unless noted,14% (inactive)
CC(=O)NCC(=O)N1CCCC(C(=O)c2ccc3c4c(cccc24)CC3)C1 (stereo not given),inhibition,at 7.6 µM unless noted,0.67% (inactive)
CC(=O)NC(NC(=S)Nc1c(C)n(C)n(-c2ccccc2)c1=O)C(Cl)(Cl)Cl (stereo not given),inhibition,at 7.6 µM unless noted,12% (inactive)
COc1ccc(/C=C/CN2CCCC(C(=O)c3cc(F)ccc3F)C2)cc1 (stereo not given),inhibition,at 7.6 µM unless noted,8.39% (inactive)
C/C=N/N(c1ccccc1)c1ccccc1,inhibition,at 7.6 µM unless noted,26.1% (inactive)
O=C(Nc1ccccc1C(=O)O)c1cc(S(=O)(=O)N2CCCCC2)cs1,inhibition,at 7.6 µM unless noted,-7.15% (inactive)
O=C(Nc1ccc(S(=O)(=O)Nc2nccs2)cc1)c1cc(=O)[nH]c2ccccc12,inhibition,at 7.6 µM unless noted,21.7% (inactive)
O=C(Cc1ccc(Cl)cc1)NCc1nc(-c2ccccc2)no1,inhibition,at 7.6 µM unless noted,11.6% (inactive)
COC(=O)C1=C(C(=O)OC)C(c2cc([N+](=O)[O-])ccc2O)c2sc(=O)[nH]c2S1 (stereo not given),inhibition,at 7.6 µM unless noted,12.9% (inactive)
COc1ccc(C2CC(c3cccs3)=NN2C(=O)CSc2nnc(N)s2)cc1OC (stereo not given),inhibition,at 7.6 µM unless noted,2.04% (inactive)
Cc1ccc(Cl)cc1NC(=O)COC(=O)CC(C)(C)C,inhibition,at 7.6 µM unless noted,18.1% (inactive)
CC(C)(C)OC(=O)NCCCCCC(=O)N/N=C/c1coc2ccccc2c1=O,inhibition,at 7.6 µM unless noted,21.8% (inactive)
CCC(C)(C)NC(=O)CN(Cc1cccs1)C(=O)CNS(=O)(=O)c1ccc(F)cc1,inhibition,at 7.6 µM unless noted,7.21% (inactive)
COc1cccc2c(N/N=C/c3ccco3)cc(C)nc12,inhibition,at 7.6 µM unless noted,8.66% (inactive)
COc1cccc(C2Nc3cccc4cccc(c34)N2)c1,inhibition,at 7.6 µM unless noted,25.2% (inactive)
O=C(NC1CCCCC1)c1cc(C2CC2)on1,inhibition,at 7.6 µM unless noted,7.38% (inactive)
CCCCC(NC(=O)c1cccc(Br)c1)C(=O)O (stereo not given),inhibition,at 7.6 µM unless noted,22.6% (inactive)
CCOC(=O)c1cc(-c2ccc(F)cc2)n(CC(=O)NCc2ccccn2)c1C,inhibition,at 7.6 µM unless noted,14% (inactive)
CCC(=O)/C=C1\Sc2ccccc2N1CC,inhibition,at 7.6 µM unless noted,17% (inactive)
CCN1/C(=C/c2ccc3ccc(C)cc3[n+]2CC)Sc2ccccc21,inhibition,at 7.6 µM unless noted,9.78% (inactive)
CCN1/C(=C\c2ccc3ccccc3[n+]2CC)Sc2cc(C)ccc21,inhibition,at 7.6 µM,31.3% (active)
same,inhibition,[1],72.3%
C#CCNc1ccc(C(=O)OCC)cc1,inhibition,at 7.6 µM unless noted,15.4% (inactive)
CC1CC(C)CN(CCC(=O)Nc2ccc3c(c2)CCC3)C1 (stereo not given),inhibition,at 7.6 µM unless noted,16.6% (inactive)
C=CCN1CC(C)/C(=N\O)CC1C (stereo not given),inhibition,at 7.6 µM unless noted,26.7% (inactive)
O=C(NCCCN1CCOCC1)c1ccccc1NS(=O)(=O)c1ccc(Br)cc1,inhibition,at 7.6 µM unless noted,20.1% (inactive)
CC(OC(=O)c1ccccc1OCc1ccc(Cl)cc1)C(N)=O (stereo not given),inhibition,at 7.6 µM unless noted,9.56% (inactive)
COc1ccc(NC(=O)CSc2nc(C)cs2)cc1,inhibition,at 7.6 µM unless noted,-9.15% (inactive)
Cc1ccc2cc(/C=N/NC(=O)[C@@H]3CCCN3)c(Cl)nc2c1,inhibition,at 7.6 µM,36% (inactive)
same,inhibition,[1],-44.1%
COc1ccc(C(=O)N/N=C(\C)CC(=O)Nc2ccc(Cl)cn2)cc1,inhibition,at 7.6 µM unless noted,14.5% (inactive)
CC(C)Cc1nc(Cl)c(C#N)c2c1CCC2,inhibition,at 7.6 µM unless noted,20.6% (inactive)
Cc1nc(N)[nH]c(=O)c1Oc1cccc(C(F)(F)F)c1,inhibition,at 7.6 µM unless noted,25.2% (inactive)
CCn1ccnc1CN1CCCC(C(=O)c2ccc3c4c(cccc24)CC3)C1 (stereo not given),inhibition,at 7.6 µM unless noted,13.8% (inactive)
CC(=O)Nc1ccc(S(=O)(=O)Nc2nccc(/C=C/c3ccccc3F)n2)cc1,inhibition,at 7.6 µM unless noted,25.1% (inactive)
COc1ccc(CCNC(=O)C(=O)NCc2ccccc2C)cc1OC,inhibition,at 7.6 µM unless noted,25.3% (inactive)
COCCNc1nc(-c2ccccc2)nc2c1oc1ccccc12,inhibition,at 7.6 µM unless noted,17.2% (inactive)
O=C(NCC1CCCO1)c1ccccc1-c1nc(-c2ccccc2Cl)no1 (stereo not given),inhibition,at 7.6 µM unless noted,16.1% (inactive)
Cc1cc(NC(=O)CSCc2ccccc2C)no1,inhibition,at 7.6 µM unless noted,13.5% (inactive)
O=C(NCCCN1CCOCC1)c1ccc([N+](=O)[O-])cc1[N+](=O)[O-],inhibition,at 7.6 µM unless noted,15.2% (inactive)
O=C(NCCN1CCOCC1)Nc1cccc(Cl)c1,inhibition,at 7.6 µM unless noted,20.6% (inactive)
O=C(CCC(=O)N1CCCC1)Nc1ccc([N+](=O)[O-])cc1,inhibition,at 7.6 µM unless noted,11.9% (inactive)
COc1ccc(Cn2c(O)c(/C=C3/C=CC=N3)c(=O)[nH]c2=O)cc1,inhibition,at 7.6 µM unless noted,11.9% (inactive)
